Shown is part of a subset that was picked to be rich in hits.
Pf Dd2 growth: P. falciparum Dd2 growth inhibitors, primary screen, SYBR Green fluorescence, single dose replicates | 72 h; hits give low values | activity change, % at 10 µM | 94,000 tested, 2.3% active | AID 1159554, 2015; in the data active means activity change below about -80%
KDM4C inh: inhibitors of GASC-1 (KDM4C) histone demethylase, primary screen, biochemical, single concentration HTS. GST-KDM4C 2-372, H3K9me3 peptide, LANCE TR-FRET. 96,000 tested, 0.15% active. Lysine-specific demethylase 4C (Homo sapiens), Q9H3R0. inhibition, % at 12.5 µM;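 active means mean replicate inhibition above about 25%, with at least 55% of replicates also reaching it, limit read from the data, passing the limit was not always enough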
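Compound: one test concentration per compound; Material: GST-GASC-1 enzyme fragment 2-372; Amount: GASC-1 enzyme at 10 nM final in reaction; Also added: H3K9me3 peptide substrate, Fe(II), 2-oxoglutarate; Technique: LANCE TR-FRET; Times: 30 min demethylation and 1 h detection at room temperature.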
IDH1 R132H inh: inhibitors of IDH1 R132H reductase, primary screen, biochemical, plate reader, single point | diaphorase/resazurin fluorescence, 60 min | 70,000 tested, 0.18% active | inhibition, % at 10 µM | Isocitrate dehydrogenase [NADP] cytoplasmic (Homo sapiens), O75874; in the data active means inhibition above about 34%
Target sequence (O75874 whole entry R132H): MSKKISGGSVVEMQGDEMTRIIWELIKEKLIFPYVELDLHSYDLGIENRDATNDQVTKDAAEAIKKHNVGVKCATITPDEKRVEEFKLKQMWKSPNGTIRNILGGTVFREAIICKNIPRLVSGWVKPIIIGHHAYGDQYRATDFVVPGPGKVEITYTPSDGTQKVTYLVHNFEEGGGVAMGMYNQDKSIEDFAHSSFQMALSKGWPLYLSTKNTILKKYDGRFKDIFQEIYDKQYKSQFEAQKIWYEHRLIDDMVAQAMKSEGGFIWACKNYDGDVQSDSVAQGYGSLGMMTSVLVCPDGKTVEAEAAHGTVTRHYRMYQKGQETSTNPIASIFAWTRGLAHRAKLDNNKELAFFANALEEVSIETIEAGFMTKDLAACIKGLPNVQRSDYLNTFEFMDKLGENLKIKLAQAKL
A number is an active result.

Results for CN(C)c1ccc2c(c1)[C@@H]1C[C@@H](CC(=O)N3CCCCC3)O[C@H](CO)[C@@H]1O2 ?
Pf Dd2 growth: inactive; KDM4C inh: inactive

What do the screens show for `O=C(Nc1ccc2c(c1)[C@H]1C[C@H](CC(=O)N3CCc4ccccc4C3)O[C@H](CO)[C@H]1O2)Nc1ccccc1F`?
Pf Dd2 growth: inactive; KDM4C inh: inactive; IDH1 R132H inh: inactive

How did C[C@@H]1CN([C@H](C)CO)C(=O)c2cc(NC(=O)Cc3ccccc3)ccc2O[C@@H](C)CCCCO[C@@H]1CN(C)C(=O)Nc1cccc2ccccc12 do in these assays?
Pf Dd2 growth: -92.2; KDM4C inh: inactive

How did CO[C@@H]1CN(C)C(=O)c2ccc(NC(=O)c3ccc(F)cc3)cc2OC[C@@H](C)N(C(=O)c2ccc(F)cc2)C[C@@H]1C do in these assays?
Pf Dd2 growth: -88.0; KDM4C inh: inactive; IDH1 R132H inh: inactive

Results for C[C@@H]1CCCCO[C@@H](CN(C)S(=O)(=O)c2ccc(F)cc2)[C@@H](C)CN([C@@H](C)CO)C(=O)c2cc(NC(=O)Nc3cccc4ccccc34)ccc2O1 ?
Pf Dd2 growth: -83.8; KDM4C inh: inactive; IDH1 R132H inh: inactive

Results for C[C@H]1CN([C@@H](C)CO)C(=O)c2cc(NC(=O)Cc3cn(C)c4ccccc34)ccc2O[C@@H]1CN(C)CC1CC1 ?
Pf Dd2 growth: -83; KDM4C inh: inactive; IDH1 R132H inh: inactive

How did Cc1ccccc1S(=O)(=O)NCC[C@H]1CC[C@@H](NC(=O)C2CCCCC2)[C@@H](CO)O1 do in these assays?
Pf Dd2 growth: inactive; KDM4C inh: inactive; IDH1 R132H inh: inactive

Results for COCC(=O)Nc1ccc2c(c1)[C@@H]1C[C@@H](CC(=O)NCc3ccccc3OC)O[C@@H](CO)[C@@H]1O2 ?
Pf Dd2 growth: inactive; KDM4C inh: inactive; IDH1 R132H inh: inactive

What do the screens show for `Cc1ccc(S(=O)(=O)N(C)C[C@H]2OCCCC[C@@H](C)Oc3ccc(NC(=O)C4CCCCC4)cc3C(=O)N([C@@H](C)CO)C[C@H]2C)cc1`?
Pf Dd2 growth: inactive; KDM4C inh: inactive

What do the screens show for `CCCC#Cc1ccc2c(c1)O[C@H](CN(C)C(=O)c1ccncc1)[C@@H](C)CN([C@H](C)CO)S2(=O)=O`?
Pf Dd2 growth: inactive; KDM4C inh: inactive; IDH1 R132H inh: inactive

What do the screens show for `C[C@H]1CCCCO[C@@H](CN(C)C(=O)Nc2cccc3ccccc23)[C@@H](C)CN([C@@H](C)CO)C(=O)c2cc(NS(=O)(=O)c3ccc(F)cc3)ccc2O1`?
Pf Dd2 growth: inactive; KDM4C inh: inactive; IDH1 R132H inh: inactive

What do the screens show for `COc1cccc(CN2[C@@H]3CNC[C@H]2C3c2ccc(-c3cccnc3)cc2)c1` (stereo not given in full)?
Pf Dd2 growth: inactive; KDM4C inh: inactive

What do the screens show for `C[C@@H]1CCCCO[C@@H](CN(C)S(=O)(=O)c2ccccc2)[C@H](C)CN([C@@H](C)CO)C(=O)c2cc(NC(=O)Nc3ccccc3)ccc2O1`?
Pf Dd2 growth: inactive; KDM4C inh: inactive; IDH1 R132H inh: inactive

Results for C[C@H]1CN([C@@H](C)CO)C(=O)c2ccccc2-c2ccccc2CO[C@H]1CN(C)C(=O)CCN(C)C ?
Pf Dd2 growth: inactive; KDM4C inh: inactive; IDH1 R132H inh: inactive

What do the screens show for `CC(C)NC(=O)N[C@H]1C=C[C@H](CC(=O)NCc2ccc(Oc3ccccc3)cc2)O[C@H]1CO`?
Pf Dd2 growth: inactive; KDM4C inh: inactive; IDH1 R132H inh: inactive

How did CC(C)NC(=O)Nc1ccc2c(c1)C(=O)N([C@@H](C)CO)C[C@@H](C)[C@H](CN(C)CC1CC1)OCCCC[C@@H](C)O2 do in these assays?
Pf Dd2 growth: inactive; KDM4C inh: inactive

How did C[C@@H]1CN([C@@H](C)CO)C(=O)c2cc(NC(=O)Cc3cn(C)c4ccccc34)ccc2O[C@H]1CN(C)C(=O)Nc1cccc2ccccc12 do in these assays?
Pf Dd2 growth: inactive; KDM4C inh: inactive; IDH1 R132H inh: inactive

How did C[C@H]1CCCCO[C@H](CN(C)C(=O)Nc2ccc(F)cc2)[C@@H](C)CN([C@@H](C)CO)C(=O)c2cc(NC(=O)C3CCCCC3)ccc2O1 do in these assays?
Pf Dd2 growth: -85.7; KDM4C inh: inactive; IDH1 R132H inh: inactive

How did COc1cccc(S(=O)(=O)N(C)C[C@H]2OCc3ccccc3-c3c(n(C)c4ccccc34)C(=O)N([C@H](C)CO)C[C@H]2C)c1 do in these assays?
Pf Dd2 growth: inactive; KDM4C inh: inactive

What do the screens show for `C[C@@H]1CCCCO[C@@H](CN(C)S(=O)(=O)c2ccc(F)cc2)[C@H](C)CN([C@@H](C)CO)C(=O)c2cc(NC(=O)Nc3ccc(C(F)(F)F)cc3)ccc2O1`?
Pf Dd2 growth: inactive; KDM4C inh: inactive; IDH1 R132H inh: inactive

Source: PubChem BioAssay
